Results on one compound are retold here after ChEMBL document CHEMBL1143109, “Discovery of novel orally active ureido NPY Y5 receptor antagonists” (Bioorg Med Chem Lett, 2008).

A short description of data set [1]: Inhibition of chloride channel at 10 uM. The essentials: (§1)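 Counterscreen panel of 60 receptors, enzymes and ion channels; inhibition of binding measured at 10 µM.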
The nature of data set [2]: Bioavailability in po dosed rat. In kind it is ADME, organism-based. Particulars: in vivo.
Data set [3] in a line: Bioavailability in Beagle dog. In kind it is ADME, organism-based, Canis lupus familiaris. Particulars: in vivo.
Data set [4] addresses T1, Neuropeptide Y receptor type 5 (Rattus norvegicus) (UniProt Q63634).
T1 sequence (whole entry): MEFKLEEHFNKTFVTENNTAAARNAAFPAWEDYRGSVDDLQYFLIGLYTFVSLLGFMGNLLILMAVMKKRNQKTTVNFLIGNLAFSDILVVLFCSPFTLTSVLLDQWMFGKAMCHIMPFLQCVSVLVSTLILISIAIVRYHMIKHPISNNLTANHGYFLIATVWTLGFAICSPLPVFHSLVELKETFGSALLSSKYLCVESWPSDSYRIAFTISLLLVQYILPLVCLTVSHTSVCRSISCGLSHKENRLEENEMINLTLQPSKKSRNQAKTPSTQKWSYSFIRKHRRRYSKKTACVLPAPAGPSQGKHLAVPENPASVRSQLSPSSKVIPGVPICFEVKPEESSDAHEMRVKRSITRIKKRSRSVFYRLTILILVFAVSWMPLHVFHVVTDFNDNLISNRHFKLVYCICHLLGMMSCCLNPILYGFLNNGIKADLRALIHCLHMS
The experiment in a line: Antagonist activity at rat NPY Y5 receptor expressed in HEK293 cells assessed as inhibition of forskolin-stimulated cAMP production. It counts as functional, cell-based. The method in brief: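 HEK293 cells expressing rat NPY Y5 receptor. Functional antagonism measured as the ability to overcome NPY inhibition of forskolin-stimulated cAMP production; reported as Kb.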

For the next data set, the species on record is Rattus norvegicus. Kind of data set: Antagonism of galanin-induced food intake in rat. In kind it is functional, organism-based.
The target of data set [5] is T2, Neuropeptide Y receptor type 1 (Homo sapiens, UniProt P25929).
T2 sequence (P25929 whole entry): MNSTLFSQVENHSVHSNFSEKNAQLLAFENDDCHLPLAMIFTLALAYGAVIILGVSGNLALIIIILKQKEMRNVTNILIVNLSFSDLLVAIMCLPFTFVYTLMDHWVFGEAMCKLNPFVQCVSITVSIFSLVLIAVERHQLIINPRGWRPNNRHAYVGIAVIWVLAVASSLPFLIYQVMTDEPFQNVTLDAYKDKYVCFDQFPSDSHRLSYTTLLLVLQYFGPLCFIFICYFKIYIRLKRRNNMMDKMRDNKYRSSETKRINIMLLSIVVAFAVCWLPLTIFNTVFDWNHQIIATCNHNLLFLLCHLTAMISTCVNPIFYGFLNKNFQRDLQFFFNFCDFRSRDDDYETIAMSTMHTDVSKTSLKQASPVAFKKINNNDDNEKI
Kind of data set: Binding affinity to human NPY Y1 receptor.

Data set [6] deals with T3, Neuropeptide Y receptor type 2 (Homo sapiens, UniProt P49146).
T3 sequence (P49146 whole entry): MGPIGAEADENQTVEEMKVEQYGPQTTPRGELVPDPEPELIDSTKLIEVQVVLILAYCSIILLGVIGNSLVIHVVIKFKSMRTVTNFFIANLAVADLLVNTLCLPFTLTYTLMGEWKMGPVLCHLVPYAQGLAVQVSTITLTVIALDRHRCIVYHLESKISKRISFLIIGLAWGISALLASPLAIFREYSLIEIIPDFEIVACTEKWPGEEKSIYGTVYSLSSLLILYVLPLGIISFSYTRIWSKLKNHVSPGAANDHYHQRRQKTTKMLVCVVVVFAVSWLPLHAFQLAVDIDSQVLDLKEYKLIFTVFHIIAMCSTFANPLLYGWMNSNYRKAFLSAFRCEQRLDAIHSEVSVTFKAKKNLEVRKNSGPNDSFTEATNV
The experiment in a line: Binding affinity to human NPY Y2 receptor.

The target of data set [7] is Neuropeptide Y receptor type 4 (Homo sapiens, UniProt P50391). Kind of data set: Binding affinity to human NPY Y4 receptor.
Chain of Neuropeptide Y receptor type 4 (P50391 whole entry): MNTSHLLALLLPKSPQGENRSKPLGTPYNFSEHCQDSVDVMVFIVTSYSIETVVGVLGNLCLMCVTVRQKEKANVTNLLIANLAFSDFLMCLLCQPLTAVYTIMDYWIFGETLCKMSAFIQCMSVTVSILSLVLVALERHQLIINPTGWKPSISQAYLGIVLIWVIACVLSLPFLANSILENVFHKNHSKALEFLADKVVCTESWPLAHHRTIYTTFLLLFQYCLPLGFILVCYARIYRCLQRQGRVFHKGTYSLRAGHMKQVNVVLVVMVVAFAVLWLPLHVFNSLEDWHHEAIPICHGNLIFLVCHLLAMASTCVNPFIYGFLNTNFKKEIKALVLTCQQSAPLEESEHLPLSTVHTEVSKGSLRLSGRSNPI
In data set [8] the target is 5-hydroxytryptamine receptor 2B (Homo sapiens) (UniProt P41595). Kind of data set: Inhibition of 5HT2B receptor at 10 uM. The method in brief:
as §1

Data set [9] addresses T4, 5-hydroxytryptamine receptor 2C (Homo sapiens) (UniProt P28335).
T4 sequence (whole entry): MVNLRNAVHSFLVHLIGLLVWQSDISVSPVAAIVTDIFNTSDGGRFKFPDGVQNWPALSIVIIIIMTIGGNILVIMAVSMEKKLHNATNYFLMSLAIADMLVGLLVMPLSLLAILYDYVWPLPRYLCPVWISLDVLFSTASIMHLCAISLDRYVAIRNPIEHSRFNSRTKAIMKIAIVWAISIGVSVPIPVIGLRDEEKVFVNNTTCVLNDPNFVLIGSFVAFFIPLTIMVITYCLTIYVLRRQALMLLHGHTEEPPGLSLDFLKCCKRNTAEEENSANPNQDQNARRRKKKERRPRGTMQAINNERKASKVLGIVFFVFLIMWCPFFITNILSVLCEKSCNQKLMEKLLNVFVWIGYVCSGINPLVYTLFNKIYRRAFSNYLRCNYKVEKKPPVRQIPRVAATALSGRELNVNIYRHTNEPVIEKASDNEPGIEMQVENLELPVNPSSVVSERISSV
Kind of data set: Inhibition of 5HT2C receptor at 10 uM. The essentials:
as §1

Data set [10] deals with T5, 5-hydroxytryptamine receptor 3A (Homo sapiens) (UniProt P46098).
T5 sequence (whole entry): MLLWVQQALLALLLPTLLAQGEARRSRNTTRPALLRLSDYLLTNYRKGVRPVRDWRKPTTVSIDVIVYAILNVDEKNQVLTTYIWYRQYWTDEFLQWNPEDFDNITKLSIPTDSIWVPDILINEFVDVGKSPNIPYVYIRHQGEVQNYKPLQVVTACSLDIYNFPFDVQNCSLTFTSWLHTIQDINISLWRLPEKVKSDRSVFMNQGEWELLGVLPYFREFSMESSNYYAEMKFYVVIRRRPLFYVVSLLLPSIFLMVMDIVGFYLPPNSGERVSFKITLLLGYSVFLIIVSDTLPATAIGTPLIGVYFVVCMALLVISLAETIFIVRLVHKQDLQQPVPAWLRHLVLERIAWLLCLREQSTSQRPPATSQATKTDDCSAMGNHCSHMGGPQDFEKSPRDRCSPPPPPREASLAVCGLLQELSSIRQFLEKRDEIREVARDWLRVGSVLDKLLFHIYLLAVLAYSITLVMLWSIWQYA
Kind of data set: Inhibition of 5HT3 receptor at 10 uM. The method in brief:
as §1

The target in data set [11] is 5-hydroxytryptamine receptor 5A (Homo sapiens) (UniProt P47898). The experiment in a line: Inhibition of 5HT5A receptor at 10 uM. The essentials: as §1
Chain of 5-hydroxytryptamine receptor 5A (Homo sapiens) (P47898 whole entry): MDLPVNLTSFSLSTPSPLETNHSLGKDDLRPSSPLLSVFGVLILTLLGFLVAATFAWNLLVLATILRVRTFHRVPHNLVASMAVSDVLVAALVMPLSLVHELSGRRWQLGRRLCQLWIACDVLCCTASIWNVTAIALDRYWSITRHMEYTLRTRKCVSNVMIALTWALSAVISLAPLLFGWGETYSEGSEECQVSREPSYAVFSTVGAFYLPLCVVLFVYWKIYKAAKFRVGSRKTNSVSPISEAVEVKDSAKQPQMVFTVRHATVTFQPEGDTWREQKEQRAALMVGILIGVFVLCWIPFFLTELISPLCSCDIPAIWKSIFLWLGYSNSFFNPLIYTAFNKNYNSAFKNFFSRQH
Data set [12] addresses 5-hydroxytryptamine receptor 6 (Homo sapiens) (UniProt P50406). The experiment in a line: Inhibition of 5HT6 receptor at 10 uM. The essentials: as §1
Data set [13] addresses Sodium-dependent noradrenaline transporter (Homo sapiens) (UniProt P23975). The experiment in a line: Inhibition of norepinephrine transporter at 10 uM. The essentials:
as §1

For data set [14], the target named is Sodium-dependent dopamine transporter (Homo sapiens) (UniProt Q01959). The experiment in a line: Inhibition of dopamine transporter at 10 uM. The method in brief: as §1
Chain of Sodium-dependent dopamine transporter (Homo sapiens) (Q01959 whole entry): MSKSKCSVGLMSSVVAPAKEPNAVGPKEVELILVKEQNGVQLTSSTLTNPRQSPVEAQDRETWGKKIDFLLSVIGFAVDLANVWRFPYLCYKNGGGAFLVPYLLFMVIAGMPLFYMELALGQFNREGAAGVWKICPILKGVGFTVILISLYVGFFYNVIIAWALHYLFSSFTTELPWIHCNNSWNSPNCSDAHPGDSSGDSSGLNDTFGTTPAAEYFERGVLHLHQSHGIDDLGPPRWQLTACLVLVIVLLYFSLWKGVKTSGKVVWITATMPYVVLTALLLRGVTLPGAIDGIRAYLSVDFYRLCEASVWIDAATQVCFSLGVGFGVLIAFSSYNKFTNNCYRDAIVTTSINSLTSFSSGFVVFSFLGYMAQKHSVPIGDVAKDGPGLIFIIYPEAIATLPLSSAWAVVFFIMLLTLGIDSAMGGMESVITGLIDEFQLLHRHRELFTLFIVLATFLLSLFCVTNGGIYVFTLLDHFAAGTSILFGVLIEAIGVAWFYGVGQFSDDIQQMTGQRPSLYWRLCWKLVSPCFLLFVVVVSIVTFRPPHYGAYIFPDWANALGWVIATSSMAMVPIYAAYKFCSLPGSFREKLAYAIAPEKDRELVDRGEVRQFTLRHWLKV
Data set [15] can be described thus: Inhibition of potassium channel at 10 uM. The essentials:
as §1

Active and inactive are the calls of the source. The calls are words filed in the database; no cut-off is given here.

Chain of 5-hydroxytryptamine receptor 6 (Homo sapiens) (P50406 whole entry): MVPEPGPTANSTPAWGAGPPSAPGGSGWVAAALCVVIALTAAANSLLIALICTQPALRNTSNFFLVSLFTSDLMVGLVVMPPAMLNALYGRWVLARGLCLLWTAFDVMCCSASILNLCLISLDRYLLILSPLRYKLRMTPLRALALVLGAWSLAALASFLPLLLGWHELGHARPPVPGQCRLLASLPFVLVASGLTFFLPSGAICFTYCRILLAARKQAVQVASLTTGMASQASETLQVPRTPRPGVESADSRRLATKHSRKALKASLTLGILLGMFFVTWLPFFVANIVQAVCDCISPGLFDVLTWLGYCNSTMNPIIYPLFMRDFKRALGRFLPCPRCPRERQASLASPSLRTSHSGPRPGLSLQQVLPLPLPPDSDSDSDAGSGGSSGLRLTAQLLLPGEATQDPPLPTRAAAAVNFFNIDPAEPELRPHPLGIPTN
Chain of 5-hydroxytryptamine receptor 2B (Homo sapiens) (P41595 whole entry): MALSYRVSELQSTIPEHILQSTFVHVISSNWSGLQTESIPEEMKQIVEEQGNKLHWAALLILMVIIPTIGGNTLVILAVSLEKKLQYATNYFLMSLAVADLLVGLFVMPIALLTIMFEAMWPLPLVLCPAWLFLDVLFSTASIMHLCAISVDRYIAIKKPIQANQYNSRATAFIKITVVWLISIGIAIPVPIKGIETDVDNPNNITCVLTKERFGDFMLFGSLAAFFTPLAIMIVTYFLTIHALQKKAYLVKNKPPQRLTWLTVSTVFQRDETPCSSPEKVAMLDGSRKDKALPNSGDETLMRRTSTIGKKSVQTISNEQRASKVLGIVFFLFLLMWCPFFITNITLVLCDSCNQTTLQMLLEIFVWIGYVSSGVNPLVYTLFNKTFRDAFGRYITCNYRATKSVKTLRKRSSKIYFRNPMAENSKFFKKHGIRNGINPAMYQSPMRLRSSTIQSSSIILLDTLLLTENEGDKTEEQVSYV
Chain of Sodium-dependent noradrenaline transporter (Homo sapiens) (P23975 whole entry): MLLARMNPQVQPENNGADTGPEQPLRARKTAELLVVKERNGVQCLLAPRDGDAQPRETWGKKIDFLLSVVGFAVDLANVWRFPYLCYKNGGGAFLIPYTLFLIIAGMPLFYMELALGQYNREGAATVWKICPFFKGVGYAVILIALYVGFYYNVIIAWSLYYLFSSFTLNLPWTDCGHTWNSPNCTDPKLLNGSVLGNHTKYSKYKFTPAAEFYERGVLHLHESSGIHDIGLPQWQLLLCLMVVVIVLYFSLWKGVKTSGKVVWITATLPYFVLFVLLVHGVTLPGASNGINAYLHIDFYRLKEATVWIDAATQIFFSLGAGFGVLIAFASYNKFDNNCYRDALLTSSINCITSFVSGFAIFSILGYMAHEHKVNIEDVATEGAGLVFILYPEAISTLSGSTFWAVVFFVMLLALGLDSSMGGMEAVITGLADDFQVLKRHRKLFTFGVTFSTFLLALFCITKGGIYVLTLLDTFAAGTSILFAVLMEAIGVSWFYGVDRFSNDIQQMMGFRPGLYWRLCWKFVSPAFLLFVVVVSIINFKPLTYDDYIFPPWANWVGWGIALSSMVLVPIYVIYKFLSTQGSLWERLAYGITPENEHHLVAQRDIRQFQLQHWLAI

As a reminder, the inhibition is the drop in the measured response relative to a control, in per cent. Broadly, the bioavailability is the share of a dose that reaches the circulation, judged against a reference dose that is usually intravenous. A higher bioavailability goes with much systemic uptake. By Kb is commonly meant the equilibrium dissociation constant of an antagonist, usually derived from a functional assay. By Ki is commonly meant a dissociation constant, usually derived from enzyme kinetics or from competition with a known ligand. A higher Ki goes with a looser hold on the target. As to `CC(=O)N1CCC(N(C)C(=O)N[C@H]2CC[C@H](c3cc(F)cc(F)c3)CC2)CC1`, the inhibition in [1] is under 25%; in data set [8], under 10%; in [9], under 10%; in data set [10] it was under 10%; in data set [11], under 10%; in data set [12], under 10%. For the same compound, the inhibition in data set [13] is under 10%; in data set [14], under 10%; in [15] it was under 25%. The bioavailability in [2] was found to be 100%; in data set [3], 94%. In addition, in data set [4], the Kb was 0.0027 µM. Also, in the data set listed under Rattus norvegicus, the result was inactive. Also, the Ki in data set [5], in data set [6] and in data set [7] was over 10 µM throughout.
